High-throughput results (PubChem)
This is a sample that favours compounds with a hit; in the whole collection about 2.8% have one here.
E-sel inducer: E-selectin induction in HUVECs, primary screen, imaging, HUVEC, immunofluorescence imaging, single point | AID 686992, 2013 | normalized: neutral wells 0, TNF-alpha wells 100 | activation, % at 7.58 µM | P16581 | hit rate 0.37% among 260,000;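 active = mean E-selectin-positive cell signal at least 10% of the positive control, reached in at least 60% of replicates, without over 20% cell loss; inconclusive = no rule given, readout overlaps actives, possibly toxicity-flagged; inactive = the rest, including those meeting only one limit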
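Material: HUVEC primary endothelial cells; Amount: 3,000 cells per well; Dosing: single concentration; Medium: EGM-2 growth medium on 0.1% gelatin-coated wells; Read-out basis: percent E-selectin-positive cells; Signal: immunofluorescence imaging; Control set: TNF-alpha, DMSO.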
DENV2 CPE: inhibitors of DENV2 cytopathic effect, primary screen, cell-based, plate reader, single concentration; DENV2-infected cells, cytopathic effect rescue; CPE inhibition, % at 9.99 µM; hit rate 1.7% among 350,000; AID 651640, 2012; in the data active = CPE inhibition above about 20%, passing the limit was not always enough; inconclusive = no clear call, values can overlap the other calls; tested in BHK-21 cells;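 also: 0% = median of neutral control wells and 100% = median of positive control wells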
SIRT5 block: SIRT5 desuccinylase inhibitors, primary screen, biochemical, fluorescence imaging, single point, set 5; NAD-dependent protein deacylase sirtuin-5, mitochondrial (Homo sapiens), Q9NXA8; Purified SirT5, succinyl-peptide AMC, trypsin-coupled fluorescence; inhibition, % at 15 µM; hit rate 1.1% among 330,000; AID 652115, 2013; in the data active = inhibition above about 15%; inconclusive = no clear call, values can overlap the other calls
Target sequence (Q9NXA8 whole entry, looked up): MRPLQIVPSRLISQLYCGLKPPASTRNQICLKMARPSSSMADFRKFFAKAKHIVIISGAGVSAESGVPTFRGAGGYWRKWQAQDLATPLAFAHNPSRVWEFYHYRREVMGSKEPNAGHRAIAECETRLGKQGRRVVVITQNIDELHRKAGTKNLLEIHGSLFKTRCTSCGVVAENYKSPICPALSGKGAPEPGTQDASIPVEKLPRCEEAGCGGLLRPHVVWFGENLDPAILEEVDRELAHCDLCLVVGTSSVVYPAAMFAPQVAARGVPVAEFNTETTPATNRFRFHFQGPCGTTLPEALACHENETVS
Starred values were filed as active, the others as inactive; ! = repeats disagree.

Screening C[C@H](CO)N1C[C@H](C)[C@@H](CN(C)Cc2ccccn2)Oc2ncc(C3=CCCCC3)cc2C1=O returned E-sel inducer 1.
COCC#Cc1ccc2c(c1)O[C@@H](CN(C)C(=O)c1ccccc1F)[C@@H](C)CN([C@H](C)CO)S2(=O)=O was read as E-sel inducer 1, DENV2 CPE inconclusive and SIRT5 block 4.
`CO[C@@H]1CN(C)C(=O)c2cc(NC(=O)c3cccc(Oc4ccccc4)c3)ccc2OC[C@@H](C)NC[C@@H]1C` gave E-sel inducer 0.
For Cc1ccccc1-c1ccc(CN2C(C(C)C)C(=O)N(Cc3cn(CCC4OCCO4)nn3)CCS2(=O)=O)cc1 (centres undefined) the results were E-sel inducer 0, DENV2 CPE inconclusive and SIRT5 block 4.
`CNC(=O)C[C@@H]1CC[C@@H]2[C@H](COC[C@@H](O)CN2C(=O)Nc2ccc3c(c2)OCO3)O1` gave E-sel inducer 0, DENV2 CPE 0 and SIRT5 block 3.
`COCC(=O)Nc1ccc2c(c1)[C@@H]1C[C@H](CC(=O)NCc3ccccc3OC)O[C@@H](CO)[C@@H]1O2` gave E-sel inducer 0, DENV2 CPE -2 and SIRT5 block 1.
`C[C@@H]1CN([C@@H](C)CO)C(=O)c2cc(-c3ccc(F)cc3)cnc2O[C@@H]1CN(C)CC1CCCC1` gave E-sel inducer 0, DENV2 CPE -8 and SIRT5 block 10.
Screening C=CC[C@@H](CC(=O)N(CCO)Cc1ccccc1)C(=O)N[C@H](COC(=O)[C@@H](CC=C)CC(=O)OC(C)(C)C)Cc1c[nH]c2ccccc12 returned E-sel inducer 0 and DENV2 CPE -9.
`C[C@@H]1CN([C@@H](C)CO)C(=O)c2cc(N(C)C)ccc2O[C@@H](C)CCCCO[C@H]1CN(C)Cc1ccc(C(F)(F)F)cc1` gave E-sel inducer -1, DENV2 CPE 1 and SIRT5 block 0.
Screening N#C[C@@H]1[C@@H](c2ccc(C#Cc3cccnc3)cc2)[C@@H](CO)N1C(=O)C1CCCC1 returned E-sel inducer 0, DENV2 CPE 1 and SIRT5 block -2.
COc1ccccc1-c1ccc2c(c1)O[C@H](CN(C)S(=O)(=O)c1ccccc1)[C@H](C)CN([C@H](C)CO)S2(=O)=O was read as E-sel inducer 0, DENV2 CPE -6 and SIRT5 block 2.
For Cc1c(Cc2ccc3c(c2)OCO3)sc(NC(=O)c2ccccc2)c1C(N)=O the results were E-sel inducer 0, DENV2 CPE 0 and SIRT5 block 20*.
Screening COc1ccc(NC(=O)CN(C)C(=O)c2ccccc2CCc2ccccc2)cc1 returned E-sel inducer 1, DENV2 CPE 2 and SIRT5 block -3.
C[C@H](CO)N1C[C@H](C)[C@H](CN(C)C(=O)Nc2ccc3c(c2)OCO3)OCCCC[C@H](C)Oc2ccc(NC(=O)Nc3cccc4ccccc34)cc2C1=O was read as E-sel inducer 0, DENV2 CPE -1 and SIRT5 block 7.
`Cc1ccc(S(=O)(=O)N2CCCCC2)cc1NC(=O)CCCOc1ccccc1` gave E-sel inducer 0, DENV2 CPE -8 and SIRT5 block -3.
Screening COc1ccc(S(=O)(=O)N(C)C[C@@H]2Oc3ccc(NC(=O)C4CCCCC4)cc3CC(=O)N([C@H](C)CO)C[C@H]2C)cc1 returned E-sel inducer 0, DENV2 CPE -1 and SIRT5 block 3.
Screening CC1=C(C#N)c2nc(N)c(C#N)c(C)c2/C1=C\c1ccc(-c2ccccc2C(=O)O)o1 returned DENV2 CPE -4 and SIRT5 block 25*.
For CCC(=O)Nc1ccc2c(c1)C(=O)N(C)C[C@@H](OC)[C@H](C)CN(C(=O)c1ccncc1)[C@@H](C)CO2 the results were E-sel inducer 0 and SIRT5 block -4.
O=C(C[C@@H]1C[C@@H]2c3cc(NC(=O)CC4CC4)ccc3O[C@@H]2[C@@H](CO)O1)NCc1ccc2c(c1)OCO2 was read as E-sel inducer 0, DENV2 CPE 5 and SIRT5 block 2.
For CCC(=O)N1CCC2(CC1)Oc1ccc(F)cc1C(=O)C21CC(c2ccc(Cl)cc2)=NO1 (centres undefined) the results were E-sel inducer 0 and DENV2 CPE -2.
`Cc1ccc2nc(-c3ccc(C#N)cc3)c(Cc3ccccc3C(F)(F)F)n2c1` gave E-sel inducer 0, DENV2 CPE 63* and SIRT5 block 1.
For COc1ccc2c3c(n(C)c2c1)[C@H](CO)N(C(=O)Nc1ccc(F)cc1)CC31CCN(Cc2cccc(F)c2)CC1 the results were E-sel inducer 0, DENV2 CPE 6 and SIRT5 block 2.
For C[C@H](CO)N1C[C@H](C)[C@@H](CN(C)Cc2ccc(C(F)(F)F)cc2)Oc2c(NC(=O)c3nc4ccccc4s3)cccc2C1=O the results were E-sel inducer -11, DENV2 CPE 14 and SIRT5 block 16*.
Screening Cc1ccccc1S(=O)(=O)N1CCCCN2[C@H](CO)[C@H](c3ccc(-c4ccccc4)cc3)[C@H]2C1 returned DENV2 CPE -3 and SIRT5 block 17*.
`CCS(=O)(=O)NCC[C@@H]1CC[C@@H](NC(=O)C2CCCCC2)[C@H](CO)O1` gave E-sel inducer 0.
Screening Nc1cc(S(=O)(=O)O)cc([N+](=O)[O-])c1O returned E-sel inducer 2, DENV2 CPE 4 and SIRT5 block 30*.
F[B-](F)(F)c1cnc2ccccc2c1 was read as DENV2 CPE 26* and SIRT5 block 1.
For CCCN(C)C[C@@H]1Oc2cc(-c3ccccc3OC)ccc2S(=O)(=O)N([C@H](C)CO)C[C@@H]1C the results were E-sel inducer -1, DENV2 CPE 5 and SIRT5 block 32*.
`OC[C@H]1[C@H]2c3ccccc3NC[C@H]2N1Cc1ccccc1Cl` gave E-sel inducer 0, DENV2 CPE 16 and SIRT5 block 1.
Screening CCc1c(C)nc2ccc(Br)cc2c1SCCC#N returned E-sel inducer 2, DENV2 CPE -1 and SIRT5 block 112*.
